Results on 14 molecules are retold here after ChEMBL document CHEMBL1153473 (Bioorg Med Chem Lett, 2009).

In data set [1] the target is T1, Steroid 17-alpha-hydroxylase/17,20 lyase (Rattus norvegicus, UniProt P11715).
T1 sequence (P11715 whole entry): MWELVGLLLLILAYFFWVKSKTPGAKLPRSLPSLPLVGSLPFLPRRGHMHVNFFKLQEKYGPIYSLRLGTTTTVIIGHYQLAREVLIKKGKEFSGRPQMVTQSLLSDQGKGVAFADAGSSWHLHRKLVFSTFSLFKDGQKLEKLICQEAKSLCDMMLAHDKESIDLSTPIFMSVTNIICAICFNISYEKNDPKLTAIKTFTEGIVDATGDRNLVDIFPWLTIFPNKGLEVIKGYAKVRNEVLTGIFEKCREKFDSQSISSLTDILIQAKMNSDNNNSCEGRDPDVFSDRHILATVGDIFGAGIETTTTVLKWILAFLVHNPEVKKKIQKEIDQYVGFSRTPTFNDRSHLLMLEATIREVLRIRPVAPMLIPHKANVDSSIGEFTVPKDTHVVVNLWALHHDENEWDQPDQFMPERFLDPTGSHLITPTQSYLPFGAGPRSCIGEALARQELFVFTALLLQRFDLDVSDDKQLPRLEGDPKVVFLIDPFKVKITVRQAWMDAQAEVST
Briefly: Selectivity index, ratio of IC50 for 17-alpha-hydroxylase activity of rat testicular microsomal P450-17alpha to IC50 for 17,20-lyase activity of rat testicular microsomal P450-17alpha.

For data set [2], the target named is T1, Steroid 17-alpha-hydroxylase/17,20 lyase. Kind of data set: Inhibition of 17-alpha-hydroxylase activity of rat testicular microsomal P450-17alpha. An outline of the steps:
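Rat testicular microsomes (final 0.16 mg/mL) in 50 mM sodium phosphate pH 7.4 with NADPH-generating system and 1.5 µM radiolabelled progesterone; inhibitor in ethanol; 5 min prewarm at 37 °C, 15 min reaction. Ether extraction, TLC (DCM/ethyl acetate 7:3), spots scintillation-counted for 3H; no-inhibitor controls. IC50 from ≥5 concentrations in triplicate, linear regression of inhibition versus log[I].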

Data set [3] shares this target. Briefly: Inhibition of 17,20-lyase activity of rat testicular microsomal P450-17alpha. In short, it runs like this:
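Lyase reaction: rat testicular microsomes (final 0.23 mg/mL), 50 mM sodium phosphate pH 7.4, NADPH-generating system, 1 µM radiolabelled 17α-hydroxyprogesterone substrate; inhibitor added in ethanol; 37 °C prewarm 5 min, then 30 min incubation. Ether-extracted, TLC in DCM/ethyl acetate 4:1, 3H counted per spot; no-inhibitor controls. IC50 from ≥5 concentrations, each in triplicate.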

The next data set addresses T2, Aromatase (Homo sapiens, UniProt P11511).
T2 sequence (P11511 whole entry): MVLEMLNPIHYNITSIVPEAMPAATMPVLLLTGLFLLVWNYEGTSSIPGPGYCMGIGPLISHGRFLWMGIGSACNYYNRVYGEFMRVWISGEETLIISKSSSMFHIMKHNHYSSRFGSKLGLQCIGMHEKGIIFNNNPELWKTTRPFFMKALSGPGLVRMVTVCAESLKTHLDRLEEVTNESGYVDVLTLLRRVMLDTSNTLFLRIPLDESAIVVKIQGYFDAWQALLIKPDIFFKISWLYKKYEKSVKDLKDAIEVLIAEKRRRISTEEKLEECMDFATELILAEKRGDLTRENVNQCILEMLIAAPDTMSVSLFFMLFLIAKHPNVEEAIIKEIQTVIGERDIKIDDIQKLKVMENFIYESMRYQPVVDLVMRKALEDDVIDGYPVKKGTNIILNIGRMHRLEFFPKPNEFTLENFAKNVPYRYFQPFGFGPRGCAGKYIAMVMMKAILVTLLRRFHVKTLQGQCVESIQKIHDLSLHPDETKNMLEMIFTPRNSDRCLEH
Kind of data set: Inhibition of aromatase.

Molecules are shown by their SMILES.

For `O=S(=O)(Oc1ccc(Cn2ccnc2)cc1)c1ccc(Br)cc1`, the “Ratio IC50” value in data set [1] turned out to be 34.6. In addition, the IC50 in data set [2] was determined as 4.84 µM; in data set [3] it was 70.4 nM.
In turn, `Cc1ccc(Cn2ccnc2)cc1` displayed a concentration for half-maximal inhibition (IC50) on Aromatase of 24.5 µM.
At Aromatase, `Fc1ccc(Cn2ccnc2)cc1` gave an IC50 of 0.88 µM.
With `Ic1ccc(Cn2ccnc2)cc1`, the “Ratio IC50” value in data set [1] is 6.4.
Regarding `Clc1ccc(Cn2ccnc2)cc1`, the IC50 on Aromatase was found to be 0.07 µM. That is a double-digit nanomolar value.
On to `Cc1ccc(S(=O)(=O)Oc2ccc(Cn3ccnc3)cc2)cc1`, for which, in data set [1], the “Ratio IC50” value amounted to 109.4. Besides, the half-maximal inhibitory concentration (IC50) is 25.2 µM in data set [2] and 230 nM in data set [3].
On to `O=[N+]([O-])c1ccc(S(=O)(=O)Oc2ccc(Cn3ccnc3)cc2)cc1`, for which, in data set [1], the “Ratio IC50” value is listed as 80.9. Also, the IC50 in data set [2] is 6.88 µM; in data set [3] it was 85 nM.
For the molecule `O=S(=O)(Oc1ccc(Cn2ccnc2)cc1)c1ccc(Cl)cc1`, the “Ratio IC50” value in data set [1] stood at 69.9. Besides, the half-inhibitory concentration (IC50) in data set [2] was 6.85 µM; in data set [3] it was 98.7 nM.
Turning to `COc1ccc(S(=O)(=O)Oc2ccc(Cn3ccnc3)cc2)cc1`, the “Ratio IC50” value in data set [1] was determined as 60. Also, the IC50 came out at 6 µM in data set [2] and 101 nM in data set [3].
Taken in the same sequence, the figures for `O=S(=O)(Oc1ccc(Cn2ccnc2)cc1)c1ccc(I)cc1` were 100.1, 10 µM and 65.1 nM.
With `O=S(=O)(Oc1ccc(Cn2ccnc2)cc1)c1ccc(C(F)(F)F)cc1`, in data set [1], the “Ratio IC50” value stood at 223.8. The half-maximal inhibitory concentration (IC50) in data set [2] came to 64.9 µM; in data set [3], 291 nM.
Take `O=S(=O)(Oc1ccc(Cn2ccnc2)cc1)c1ccc(F)cc1`: in data set [1], the “Ratio IC50” value is on record as 75.9. Moreover, the half-inhibitory concentration (IC50) in data set [2] was determined as 15.9 µM; in data set [3], 210 nM.
As for `CC(=O)N1CCN(c2ccc(OCC3COC(Cn4ccnc4)(c4ccc(Cl)cc4Cl)O3)cc2)CC1` (stereo not given) [KETOCONAZOLE], the “Ratio IC50” value in data set [1] is given as 2.3.
For the molecule `N#CC(C#N)=Cc1ccc(O)c(O)c1` [TYRPHOSTIN 23], on Aromatase, the IC50 turned out to be 70.6 µM. This counts as double-digit micromolar.
